Screening results from PubChem BioAssay.
Most compounds without a hit are left out; they make up all but 2.5% or so of the library.
NALP1 yeast inh: blocks the NALP1 inflammasome reconstituted in yeast | S. cerevisiae NALP1/ASC/caspase-1 growth, X-gal OD620, 72 h | inhibition, % at 10 µM | 0.61% of 280,000 active | AID 2071; in the data active = inhibition mostly above about 24%, no sharp cut-off; inactive = mostly below about 32%
NLRP3 yeast inh: NALP3 inhibition in yeast; Yeast reconstituted NLRP3/ASC/caspase-1, beta-gal luminescence, 24 h; inhibition, % at 10 µM; AID 2825; 0.39% of 330,000 active;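 active = inhibition of 50% or more; inactive = inhibition below 50%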;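 note: plate controls were induced DMSO wells for no effect and uninduced yeast grown without galactose for full effect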
Tb MetRS inh: Trypanosoma brucei MetRS inhibition; purified T. brucei MetRS, ATP depletion, Kinase-Glo luminescence; inhibition, % at 11.9 µM; 0.4% of 360,000 active;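 active = inhibition above a per-plate cutoff of the control wells' mean inhibition plus 3 SD, cut at about 5.5% in these data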;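 note: 0% = DMSO wells median and 100% = median of wells with control inhibitor compound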
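Material: parasite MetRS enzyme / Replication: singlicate, one well per compound / Signal: luminescence of leftover ATP / Schedule: 2 h aminoacylation at 25 °C after 15 min preincubation / Medium: HEPES-MgCl2-KCl buffer plus DTT, spermine, BSA, pyrophosphatase / Doses: 11.9 µM single point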
Bfl-1 A1 inh: inhibitors of the anti-apoptotic protein A1, read as caspase activation; caspase activation, % (no concentration beside the values); 0.066% of 330,000 active; MEF A1-2A-BIM cells, Caspase-Glo 3/7 luminescence, 3 h; percent of clofoctol response, vehicle zero; AID 2462;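 active = over half of replicate activation scores above 10%, or exactly half above 10 with the replicate mean above 10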
MC4R antag cAMP: blocks human MC4R cAMP signaling. P32245. MC4R-expressing cells, MTII-stimulated cAMP, LANCE TR-FRET. inhibition, % at 6.5 µM. 0.48% of 360,000 active. AID 540295;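 active = inhibition above its plate's cutoff, the mean of tested wells on that plate plus 3 SD, cut at about 29% in these data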;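 note: 0% = Melanotan II alone and 100% = Melanotan II plus saturating MCL0020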
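System: U2OS cells stably expressing human melanocortin 4 receptor (MC4R). Reagent: Melanotan II challenge after compound preincubation. Doses: 6.5 µM. Times: 30-min compound, 1-h challenge, 1-h detection, room temperature. Measured by: TR-FRET with Eu-cAMP and labeled anti-cAMP, 671 nm. Replicates: singlicate.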
MC4R ag barr: agonists of human melanocortin 4 receptor (MC4R) beta-arrestin | 0.98% of 360,000 active | activation, % at 8.9 µM | U2OS MC4R beta-arrestin complementation, luminescence; percent of melanotan II response, DMSO zero | P32245 | AID 540308;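 active = activation above a per-plate cutoff, the mean activation of sample wells on that plate plus 3 SD, cut at about 8% in these data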
MC4R barr ag: human MC4R beta-arrestin agonism confirmation; shares compounds with MC4R ag barr; U2OS MC4R beta-arrestin recruitment, luminescence; scaled DMSO 0%, Melanotan II 100%; activation, % at 8.9 µM; 31% of 2,400 active;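 active = mean activation across replicates above the hit cutoff set in the earlier primary screen, cut at about 8% in these data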
MOR DOR agonist: activates mu-delta opioid heterodimer, MC4R agonist counter-screen; U2OS PathHunter beta-arrestin, beta-gal luminescence; percent of deltorphin B response, DMSO zero; 5.8% of 2,400 active; shares compounds with MC4R ag barr; activation, % at 9.2 µM; AID 602194;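 active = mean activation across replicates exceeds the hit threshold derived in the earlier primary screen, cut at about 18% in these data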;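 note: 100% = deltorphin B at 0.9 µM final and 0% = DMSO alone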
Target sequence (P35372 whole entry, looked up): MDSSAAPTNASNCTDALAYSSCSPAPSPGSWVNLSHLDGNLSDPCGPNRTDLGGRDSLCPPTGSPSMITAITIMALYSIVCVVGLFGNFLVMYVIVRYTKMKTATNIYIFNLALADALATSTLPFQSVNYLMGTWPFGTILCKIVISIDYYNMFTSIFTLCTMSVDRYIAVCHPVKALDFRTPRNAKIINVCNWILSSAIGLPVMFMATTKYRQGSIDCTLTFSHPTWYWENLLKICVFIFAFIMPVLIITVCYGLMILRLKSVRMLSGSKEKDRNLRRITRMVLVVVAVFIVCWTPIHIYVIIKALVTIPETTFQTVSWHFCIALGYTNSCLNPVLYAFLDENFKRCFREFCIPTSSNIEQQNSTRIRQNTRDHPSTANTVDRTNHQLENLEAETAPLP
Target sequence (P41143 whole entry, looked up): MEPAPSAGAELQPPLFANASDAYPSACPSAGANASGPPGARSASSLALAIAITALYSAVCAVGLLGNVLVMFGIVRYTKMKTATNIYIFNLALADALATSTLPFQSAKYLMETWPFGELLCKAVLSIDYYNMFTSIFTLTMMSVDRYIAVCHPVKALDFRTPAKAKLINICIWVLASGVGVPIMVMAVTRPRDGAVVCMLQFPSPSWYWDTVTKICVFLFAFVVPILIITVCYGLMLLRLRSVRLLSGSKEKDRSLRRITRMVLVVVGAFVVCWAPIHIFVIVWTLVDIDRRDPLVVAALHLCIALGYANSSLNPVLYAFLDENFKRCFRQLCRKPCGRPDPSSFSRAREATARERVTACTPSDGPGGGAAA
Active calls of the source: *; . = no result shown.

SMILES	NALP1 yeast inh	NLRP3 yeast inh	Tb MetRS inh	Bfl-1 A1 inh	MC4R antag cAMP	MC4R ag barr	MC4R barr ag	MOR DOR agonist
Cn1c(=O)c2c(ncn2CC(=O)OCC(=O)NCc2ccc(F)cc2)n(C)c1=O	.	.	0	.	13	0	.	.
COc1ccc(Cl)cc1NC(=O)COC(=O)C1CC(=O)N(Cc2ccccc2)C1 (stereo not drawn)	.	-12	-1	0	5	-2	.	.
Cc1ccc(C)c(Cn2ncc3ccccc32)c1	-6	1	-1	1	6	0	.	.
CC(C)N(Cc1nnc(-c2ccccc2Cl)o1)C(=O)COc1cccc(Cl)c1	.	.	1	.	9	1	.	.
O=C(c1ccc2c(=O)n3c(nc2c1)CCC3)N1CCN(S(=O)(=O)c2cccc(F)c2)CC1	.	10	0	0	6	-1	.	.
O=C(CCN1C(=O)/C(=C/c2ccccc2)SC1=S)Nc1cccnc1	-15	11	0	0	14	11*	2	6
CN1C(=O)/C(=C/c2cc3c(cc2Br)OCO3)NC1=S	14	19	0	0	-13	11*	0	3
COc1cccc(-c2cnc3c(NC(C)=O)cc(-c4cc(OC)c(OC)c(OC)c4)cn23)c1	.	.	0	.	12	29*	21*	1
COc1ccc([N+](=O)[O-])cc1N(CC(=O)N1CCCC1)S(C)(=O)=O	31	12	-1	0	4	3	.	.
CC(=O)Nc1cc(-c2cccc(C(=O)N(C)C)c2)cn2c(-c3ccc(F)c(Cl)c3)cnc12	.	.	0	.	9	16*	23*	2
COc1ccc(C2C(=O)c3ccccc3C2=O)cc1OC	8	2	-1	-6	-5	-1	.	.
COc1ccc(-c2csc3ncnc(Nc4ccc(O)cc4)c23)cc1	13	0	0	1	22	14*	5	10
CCn1c(SCC(=O)Nc2ccc(C(C)=O)cc2)nc2nc3c(cc2c1=O)CCCC3	.	3	0	1	11	19*	18*	2
COc1ccc([C@H]2CC(=O)C=C(c3ccc(C(=O)O)cc3)C2)cc1OC	.	12	0	1	11	2	.	.
COCCN(C(=O)CSc1nnc(-c2ccncc2)n1C)c1c(N)n(CC(C)C)c(=O)[nH]c1=O	.	.	0	.	-2	-1	.	.
COc1ccccc1CC(=O)Nc1ccc(-c2noc(COc3ccc(Cl)c(C)c3)n2)cc1	23	10	0	0	9	10*	1	7
Cc1ccc2nc(Cl)c3cc(C(=O)N(CCN(C)C)Cc4ccco4)sc3c2c1	8	14	0	1	-1	2	.	.
CC(=O)Nc1ccc(C(=O)CSc2cc(C)c3cccc(C)c3n2)cc1	9	7	-1	0	-4	28*	3	4
O=C(NC(=S)Nc1cccc(NC(=O)c2ccccc2Cl)c1)c1cccs1	34	-10	0	0	1	14*	1	1
CC(=O)c1cccc(-c2cnc3c(NC=O)cc(-c4ccccc4F)cn23)c1	.	.	0	.	-8	20*	20*	3
C=CCn1c(-c2ccccc2)nc2nc3ccccc3nc21	-3	35	-1	-4	-3	-2	.	.
Oc1oc(-c2ccccc2)nc1/C=N/c1ccccn1	4	13	-2	-1	-5	3	.	.
COc1ccccc1-c1cc(NC(C)=O)c2ncc(-c3ccccc3)n2c1	.	.	0	.	13	16*	18*	3
COc1ccccc1CCNC(=O)c1ccc(Br)s1	17	37	0	-1	3	-2	.	.
Nc1c(C(=O)Nc2ccccc2Cl)nnn1-c1ccc2c(c1)OCCO2	-1	12	0	0	9	16*	2	4
SMILES	NALP1 yeast inh	NLRP3 yeast inh	Tb MetRS inh	Bfl-1 A1 inh	MC4R antag cAMP	MC4R ag barr	MC4R barr ag	MOR DOR agonist
CC(=O)c1cccc(NC(=O)c2noc3c2CCc2ccccc2-3)c1	9	16	0	-2	10	16*	9.7*	3
COc1ccc(C(=O)Nc2cccc(NC(=O)c3cccs3)c2)cc1	23	23	0	-3	9	-1	.	.
CCCOc1ccc(F)cc1-c1cc(C(=O)Nc2ccc(C(C)C)cc2)[nH]n1	.	.	0	.	8	21*	5	4
Fc1ccc(CSc2ccc(-c3ccc4c(c3)OCO4)nn2)cc1	31	-3	0	0	10	11*	2	8
O=C(COC(=O)c1ccc2c(c1)C(=O)N(CCc1ccccc1)C2=O)Nc1ccc(OC(F)F)cc1	21	-9	0	-2	11	13*	10*	6
Cc1c(C(=O)Nc2nccs2)oc2c(Cl)cccc12	.	-17	0	-1	-9	22*	1	6
COc1ccc(-n2[nH]c3c(cnc4ccccc43)c2=O)cc1	.	.	-1	.	.	.	.	.
O=C(c1ccc(S(=O)(=O)c2ccccc2)cc1)N1CCc2ccccc2C1	25	7	0	-1	3	-2	.	.
Cc1cccn2c(=O)c3cc(C(=O)NC4CCCCCC4)sc3nc12	12	20	0	0	10	3	.	.
COc1cccc(CNc2nc3cc(-c4cscc4C)sc3c(=O)n2C)c1	.	.	0	.	12	2	.	.
CC/C(=N/Nc1ccccc1)c1cnnc(-c2ccccc2)n1	24	14	0	0	5	16*	21*	2
O=C(c1ccccc1)c1ccccc1N1C(=O)C=CC1=O	6	36	-1	-2	28	-4	.	.
O=C(Cc1cccc(NC(=O)C2CCCN(C(=O)C3CC3)C2)c1)Nc1ccc(C(=O)N2CCOCC2)cc1 (stereo not drawn)	.	.	0	.	0	0	.	.
CCOc1ccc(Cl)cc1S(=O)(=O)N1CCC(C(=O)NCc2cccnc2)CC1	12	10	0	-1	5	-2	.	.
CC(NCc1ccc(OCc2ccc(Cl)cc2)cc1)C(O)c1ccccc1 (stereo not drawn)	29	17	-1	-1	9	16*	26*	12
COc1ccccc1OCC(=O)Nc1ccc(NC(=O)COc2ccccc2OC)cc1	23	5	0	0	-2	18*	23*	17
